Assay results reported in article PMC2115978 (The Journal of Cell Biology, 1990).
Like-named read-outs stand apart in the source and are kept apart here. Each block holds one molecule with its values, some of them ahead of it.

What was measured:
[1] = tested on: endosomal insulin degrading activity (GE fraction); assay type: biochemical, rat; conditions: for effect on endosomal 125I-insulin degradation (in words): concentrations as in Tables I and II
macrophage endosomes = conditions: identical cell-free system; cited from earlier work
insulin receptor = insulin receptor (Rattus norvegicus, UniProt P15127); experiment: PEG precipitation of insulin-receptor complexes in endosomes; assay type: binding; conditions: for effect on insulin dissociation from receptor: 15 min, presence or absence of ATP, PCMB 1 mM
insulin receptor, sequence (P15127 27-759 limits assumed): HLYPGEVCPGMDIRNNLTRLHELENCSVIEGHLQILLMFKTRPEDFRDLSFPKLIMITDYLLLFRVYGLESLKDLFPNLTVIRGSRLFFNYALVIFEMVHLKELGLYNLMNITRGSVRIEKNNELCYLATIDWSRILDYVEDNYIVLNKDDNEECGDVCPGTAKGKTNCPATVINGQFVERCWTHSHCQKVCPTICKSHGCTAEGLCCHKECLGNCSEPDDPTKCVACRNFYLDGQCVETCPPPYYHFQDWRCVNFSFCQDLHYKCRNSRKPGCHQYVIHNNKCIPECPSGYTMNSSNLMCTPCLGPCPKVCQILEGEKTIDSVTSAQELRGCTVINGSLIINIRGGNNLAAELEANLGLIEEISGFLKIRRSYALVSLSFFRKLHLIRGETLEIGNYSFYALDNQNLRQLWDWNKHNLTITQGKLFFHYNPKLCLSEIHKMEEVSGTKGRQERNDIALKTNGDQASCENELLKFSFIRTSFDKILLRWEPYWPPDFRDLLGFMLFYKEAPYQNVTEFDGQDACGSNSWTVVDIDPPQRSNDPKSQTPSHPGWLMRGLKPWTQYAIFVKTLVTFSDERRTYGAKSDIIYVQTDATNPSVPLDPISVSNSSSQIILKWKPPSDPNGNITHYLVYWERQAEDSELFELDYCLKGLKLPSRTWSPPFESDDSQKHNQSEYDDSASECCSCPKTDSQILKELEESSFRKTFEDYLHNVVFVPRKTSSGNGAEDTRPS
insulin receptor, sequence (P15127 764-1383 partner limits assumed): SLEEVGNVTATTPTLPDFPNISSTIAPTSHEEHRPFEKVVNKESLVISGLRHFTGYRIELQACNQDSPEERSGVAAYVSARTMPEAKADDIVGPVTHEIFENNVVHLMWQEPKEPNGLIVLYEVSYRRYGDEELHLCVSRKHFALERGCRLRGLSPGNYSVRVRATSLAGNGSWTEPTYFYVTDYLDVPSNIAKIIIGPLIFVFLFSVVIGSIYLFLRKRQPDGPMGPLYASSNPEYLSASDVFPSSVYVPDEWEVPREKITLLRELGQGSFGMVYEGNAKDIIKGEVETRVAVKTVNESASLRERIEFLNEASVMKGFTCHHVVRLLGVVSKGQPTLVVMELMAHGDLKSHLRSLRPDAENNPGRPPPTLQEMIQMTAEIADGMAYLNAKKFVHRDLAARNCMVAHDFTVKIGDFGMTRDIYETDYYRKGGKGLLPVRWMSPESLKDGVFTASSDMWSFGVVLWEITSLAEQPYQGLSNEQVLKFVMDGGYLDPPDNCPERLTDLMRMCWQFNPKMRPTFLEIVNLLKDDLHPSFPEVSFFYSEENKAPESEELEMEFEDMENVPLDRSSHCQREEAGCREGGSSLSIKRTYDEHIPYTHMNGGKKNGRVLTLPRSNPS

[2] = tested on: endosomal protease(s) of rat liver endosomes (GE fraction); assay type: in vitro ADME; conditions: mean ± SD, n = 3; for degradation within isolated endosomes by acid precipitation: cell-free system, 37C, up to 60 min, 10% TCA
[3] = cited from earlier work
[4] = tested on: endosomal protease(s) of rat liver endosomes (GE fraction); experiment: Sephadex G-50 chromatography of radioactivity acid-extracted from endosomes; assay type: in vitro ADME
[5] = Internalization of injected 125I-insulin into GE fraction of liver; assay type: in vivo, rat; conditions: 5 min after portal vein injection, 100 ng/100 g bw; mean ± SD, n = 9
EGF receptor = conditions: freshly prepared endosomes; ref 49a; cited from earlier work
[6] = tested on: GE fraction proton translocase activity; experiment: Cell-free ATP-dependent acidification assay; assay type: biochemical, rat; conditions: 1 µM added at end of incubation; acridine orange absorbance 492/540 nm
How it was run: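 Pelleted at 16,000 g for 1 h, Dounce-resuspended, equilibrated 3-6 h at 4°C. Acridine orange 6 µM, ATP 0.4 mM (final); initial quench rates recorded. Test compound 1 µM added after incubation.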

prolactin receptor = target: T1, prolactin receptor (Rattus norvegicus, UniProt P05710); experiment: Prolactin dissociation from its receptor in endosomes; assay type: binding
T1 sequence (P05710 20-310 isoform P05710-3 limits assumed): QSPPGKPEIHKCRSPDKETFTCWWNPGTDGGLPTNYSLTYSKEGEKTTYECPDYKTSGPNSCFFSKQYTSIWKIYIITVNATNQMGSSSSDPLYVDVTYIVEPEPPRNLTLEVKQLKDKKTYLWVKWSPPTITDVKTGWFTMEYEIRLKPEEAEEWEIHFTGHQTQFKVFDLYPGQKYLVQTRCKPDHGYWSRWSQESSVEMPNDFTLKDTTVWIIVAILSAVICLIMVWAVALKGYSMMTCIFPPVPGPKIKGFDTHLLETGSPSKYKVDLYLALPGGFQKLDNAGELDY

[7] = Table II, 50 µM, 0-30 min, mean ± SD, n = 3
[8] = Table I, 1 mM, acid solubility at 30 min, mean ± SD of 3 experiments
[9] = Table II, nucleotide 10 mM (in place of ATP), 0-30 min, mean ± SD, n = 3
[10] = Table II, 10 µM, 0-30 min, mean ± SD, n = 3
[11] = Table II, 1 mM, 0-30 min, mean ± SD, n = 3
[12] = Table II, 2 mM, 0-30 min, mean ± SD, n = 3

Molecule: CC[C@@]1([C@@H]2O[C@@H]([C@H]3O[C@@](O)(CO)[C@H](C)C[C@@H]3C)C[C@@H]2C)CC[C@H]([C@]2(C)CC[C@]3(C[C@H](O)[C@@H](C)[C@@H]([C@@H](C)[C@@H](OC)[C@H](C)C(=O)O)O3)O2)O1 [Monensin]
- inhibition of 125I-insulin degradation ([1]; 50 µM, 30 min): ~ 80%
- 125I-insulin degraded (percentage of control) [1, 7]: 20.6%
- effect on endosomal 125I-insulin degradation (in words) ([1]; 30 min): inhibited markedly

Molecule: O=S(=O)(F)Cc1ccccc1 [PMSF]
- 125I-insulin degraded (percentage of control) [1, 8]: 89.2%
- effect on endosomal 125I-insulin degradation (in words) ([1]; 30 min): no significant effect
- effect on degradation of mannose-BSA in macrophage endosomes (macrophage endosomes): inhibition of degradation

- effect on insulin dissociation from receptor (insulin receptor): inhibited
Molecule: c1cnc2c(c1)ccc1cccnc12 [1,10-Phenanthroline, 1,10-phenanthroline]
- inhibition of 125I-insulin degradation ([1]; 1 mM, 30 min): 91%
- 125I-insulin degraded (percentage of control) [1, 8]: 8.8%
- effect on endosomal 125I-insulin degradation (in words) ([1]; 30 min): Significant inhibition

Molecule: Leupeptin
- effect on endosomal 125I-insulin degradation (in words) ([1]; 30 min): no significant effect
- effect on degradation of mannose-BSA in macrophage endosomes (macrophage endosomes): inhibition of degradation

Molecule: Aprotinin
- effect on endosomal 125I-insulin degradation (in words) ([1]; 30 min): no significant effect

Molecule: O=C(O)c1cc[c]([Hg][Cl])cc1 [PCMB, p-chloromercuribenzoic acid]
- inhibition of 125I-insulin degradation ([1]; 1 mM, 30 min): 100%
- 125I-insulin degraded (percentage of control) [1, 8]: 0%
- effect on endosomal 125I-insulin degradation (in words) ([1]; 30 min): Significant inhibition
- effect on insulin dissociation from receptor (insulin receptor): inhibited

Molecule: O=C(O)CN(CCN(CC(=O)O)CC(=O)O)CC(=O)O [EDTA]
- effect on endosomal 125I-insulin degradation (in words) ([1]; 30 min): no significant effect

Molecule: Nc1nc2c(ncn2[C@@H]2O[C@H](COP(=O)(O)OP(=O)(O)OP(=O)(O)O)[C@@H](O)[C@H]2O)c(=O)[nH]1 [GTP]
- 125I-insulin degraded (percentage of control) [1, 9]: 52.8%

- dissociation of insulin from receptor (insulin receptor; 15 min incubation +ATP): 1.7 ng insulin.mg cell fraction pr
- loss of receptor-bound insulin (insulin receptor; 15 min incubation minus ATP): no loss
- internalized ligand dissociated from receptor (insulin receptor; freshly prepared endosomes): 59%
- proportion of intact insulin that was receptor-bound (PEG precipitable) (insulin receptor; freshly prepared endosomes, 0 min): 41%
Molecule: 125I-insulin: Porcine insulin (26.8 IU/mg, Eli Lilly) radioiodinated by the chloramine T method
- 125I-insulin degraded (percentage of control) ([2]; Table II, no nucleotide added (minus ATP), 0-30 min): 35.4%
- t1/2 of in vivo insulin clearance [3]: 6 min
- increase in size of peak eluting at position of radioiodotyrosine (peak III) ([4]; after 15 min incubation, rats given 2 µg 125I-insulin/100 g bw): threefold increase
- enrichment in GE fraction compared to parent homogenate [5]: 40 + 4 fold
- intact 125I-insulin (acid precipitable) retained in freshly prepared endosomes (insulin receptor; 0 min): 82%
- degradation of insulin (insulin receptor; 15 min incubation +ATP): 5.8 ng.mg cell fraction protein-1
- loss and degradation of free insulin (insulin receptor; 15 min incubation minus ATP): 2.1 ng.mg cell fraction protein-1

Molecule: CC[C@H]1/C=C/C=C/C[C@@H](C)[C@H](O)[C@@](C)(O)C(=O)[C@@H](C)[C@H](O)[C@@H](C)C(=O)[C@@H](C)[C@H](O)[C@@H](C)/C=C/C(=O)O[C@@H]2[C@H](C)[C@H](CC1)O[C@]1(CC[C@H](C)[C@H](C[C@@H](C)O)O1)[C@H]2C [Oligomycin]
- 125I-insulin degraded (percentage of control) ([1]; Table II, 5 µg/ml, 0-30 min, mean ± SD, n = 3): 90.2%
- effect on endosomal 125I-insulin degradation (in words) ([1]; 30 min): little effect

Molecule: Nc1ncnc2c1ncn2[C@@H]1O[C@H](COP(=O)(O)OP(=O)(O)OP(=O)(O)O)[C@@H](O)[C@H]1O [ATP]
- 125I-insulin degraded (percentage of control) [1, 9]: 100%

Molecule: 125I-EGF: mouse epidermal growth factor (Collaborative Research) radioiodinated by chloramine T method
- degradation within isolated endosomes by acid precipitation [2]: not detectable
- ligand dissociated from receptor (EGF receptor): 43%
- degradation within isolated endosomes by Sephadex G-50 chromatography ([4]; 0 vs 15 min incubation in cell-free system): not detectable

Molecule: Valinomycin
- inhibition of 125I-insulin degradation ([1]; 50 µM, 30 min): 17%

Molecule: C(=NC1CCCCC1)=NC1CCCCC1 [DCCD, dicyclohexylcarbodiimide]
- 125I-insulin degraded (percentage of control) [1, 10]: 50.4%
- 125I-insulin degraded (percentage of control) [1, 11]: 38.7%
- effect on endosomal 125I-insulin degradation (in words) ([1]; 30 min): significant inhi- bition

Molecule: CCN1C(=O)C=CC1=O [NEM, N-ethylmaleimide]
- 125I-insulin degraded (percentage of control) [1, 10]: 23.6%
- 125I-insulin degraded (percentage of control) [1, 11]: 26.8%
- effect on endosomal 125I-insulin degradation (in words) ([1]; 30 min): significant inhi- bition
- effect on endosomal 125I-insulin degradation (in words) ([1]; 30 min, listed as N-ethylmaleimide (NEM)): inhibited markedly

Molecule: [O]=[V]([O-])([O-])[O-] [Vanadate]
- 125I-insulin degraded (percentage of control) ([1]; Table II, 100 µM, 0-30 min, mean ± SD, n = 3): 99.9%
- effect on endosomal 125I-insulin degradation (in words) ([1]; 30 min): little effect

Molecule: Nc1ncnc2c1ncn2[C@@H]1O[C@H](COP(=O)(O)OP(=O)(O)NP(=O)(O)O)[C@@H](O)[C@H]1O [AMP- PNP]
- 125I-insulin degraded (percentage of control) [1, 9]: 24.5%

Molecule: Bacitracin
- inhibition of 125I-insulin degradation ([1]; 5 mg/ml, 30 min): 40%
- effect on endosomal 125I-insulin degradation (in words) ([1]; 30 min): Significant inhibition

Molecule: Pepstatin
- effect on endosomal 125I-insulin degradation (in words) ([1]; 30 min): no significant effect
- effect on degradation of mannose-BSA in macrophage endosomes (macrophage endosomes): inhibition of degradation

Molecule: Antipain
- effect on endosomal 125I-insulin degradation (in words) ([1]; 30 min): no significant effect
- effect on degradation of mannose-BSA in macrophage endosomes (macrophage endosomes): inhibition of degradation

Molecule: Triton X-100
- 125I-insulin degraded (percentage of control) ([1]; Table I, detergent 0.1%, 30 min, mean ± SD of 3 experiments): 22.9%
- effect on endosomal 125I-insulin degradation (in words) ([1]; 30 min): Significant inhibition

Molecule: CCN(CC)CCCC(C)Nc1ccnc2cc(Cl)ccc12 (centres unmarked) [Chioroquine, chloroquine]
- inhibition of 125I-insulin degradation ([1]; 2 mM, 30 min): ~ 80%
- 125I-insulin degraded (percentage of control) [1, 12]: 16.3%
- effect on endosomal 125I-insulin degradation (in words) ([1]; 30 min): inhibited markedly

Molecule: N=C(N)NC(=O)c1nc(Cl)c(N)nc1N [Amiloride]
- 125I-insulin degraded (percentage of control) [1, 12]: 96.6%
- effect on endosomal 125I-insulin degradation (in words) ([1]; 30 min): little effect

Molecule: Nc1ncnc2c1ncn2[C@@H]1O[C@H](COP(=O)(O)OP(=O)(O)O)[C@@H](O)[C@H]1O [ADP]
- 125I-insulin degraded (percentage of control) [1, 9]: 40.0%

Molecule: CO[C@@H]1C[C@@H](C[C@H]2CC[C@H](C)[C@H]([C@@H](C)C(=O)O)O2)O[C@]2(O[C@](C)([C@H]3CC[C@@](C)([C@@H]4O[C@@H]([C@H]5O[C@@](O)(CO)[C@H](C)C[C@@H]5C)C[C@@H]4C)O3)C[C@H]2C)[C@@H]1C [Nigericin]
- inhibition of 125I-insulin degradation ([1]; 50 µM, 30 min): ~ 80%
- 125I-insulin degraded (percentage of control) [1, 7]: 17.4%
- effect on endosomal 125I-insulin degradation (in words) ([1]; 30 min): inhibited markedly
- effect on ATP-generated pH gradients of GE fraction [6]: dissipated rapidly

- internalized ligand dissociated from receptor (prolactin receptor; after 15 min incubation in cell-free system): 50%
- internalized ligand dissociated from receptor (prolactin receptor; before incubation (freshly isolated endosomes)): 60%
B1: 125I-prolactin: ovine prolactin (30.5 IU/mg) radioiodinated by chloramine T method (protein, UniProt P01240 31-229, looked up)
Prolactin: TPVCPNGPGNCQVSLRDLFDRAVMVSHYIHNLSSEMFNEFDKRYAQGKGFITMALNSCHTSSLPTPEDKEQAQQTHHEVLMSLILGLLRSWNDPLYHLVTEVRGMKGVPDAILSRAIEIEEENKRLLEGMEMIFGQVIPGAKETEPYPVWSGLPSLQTKDEDARHSAFYNLLHCLRRDSSKIDTYLKLLNCRIIYNNNC
modifications: 125I radiolabel
- degradation within isolated endosomes by acid precipitation [2]: No degradation
